Results taken from ChEMBL document CHEMBL2424628, “Discovery of potent and selective nonsteroidal indazolyl amide glucocorticoid receptor agonists” (Bioorg Med Chem Lett, 2013).

Assays:
Homo sapiens = organism: Homo sapiens; assay: Selectivity ratio of Ki for androgen receptor (unknown origin) to Ki for glucocorticoid receptor (unknown origin)
[1] = target: T1, Mineralocorticoid receptor (Homo sapiens, UniProt P08235); assay: Agonist activity at mineralocorticoid receptor in human A549 cells; type: cell-based
T1 sequence (P08235 whole entry): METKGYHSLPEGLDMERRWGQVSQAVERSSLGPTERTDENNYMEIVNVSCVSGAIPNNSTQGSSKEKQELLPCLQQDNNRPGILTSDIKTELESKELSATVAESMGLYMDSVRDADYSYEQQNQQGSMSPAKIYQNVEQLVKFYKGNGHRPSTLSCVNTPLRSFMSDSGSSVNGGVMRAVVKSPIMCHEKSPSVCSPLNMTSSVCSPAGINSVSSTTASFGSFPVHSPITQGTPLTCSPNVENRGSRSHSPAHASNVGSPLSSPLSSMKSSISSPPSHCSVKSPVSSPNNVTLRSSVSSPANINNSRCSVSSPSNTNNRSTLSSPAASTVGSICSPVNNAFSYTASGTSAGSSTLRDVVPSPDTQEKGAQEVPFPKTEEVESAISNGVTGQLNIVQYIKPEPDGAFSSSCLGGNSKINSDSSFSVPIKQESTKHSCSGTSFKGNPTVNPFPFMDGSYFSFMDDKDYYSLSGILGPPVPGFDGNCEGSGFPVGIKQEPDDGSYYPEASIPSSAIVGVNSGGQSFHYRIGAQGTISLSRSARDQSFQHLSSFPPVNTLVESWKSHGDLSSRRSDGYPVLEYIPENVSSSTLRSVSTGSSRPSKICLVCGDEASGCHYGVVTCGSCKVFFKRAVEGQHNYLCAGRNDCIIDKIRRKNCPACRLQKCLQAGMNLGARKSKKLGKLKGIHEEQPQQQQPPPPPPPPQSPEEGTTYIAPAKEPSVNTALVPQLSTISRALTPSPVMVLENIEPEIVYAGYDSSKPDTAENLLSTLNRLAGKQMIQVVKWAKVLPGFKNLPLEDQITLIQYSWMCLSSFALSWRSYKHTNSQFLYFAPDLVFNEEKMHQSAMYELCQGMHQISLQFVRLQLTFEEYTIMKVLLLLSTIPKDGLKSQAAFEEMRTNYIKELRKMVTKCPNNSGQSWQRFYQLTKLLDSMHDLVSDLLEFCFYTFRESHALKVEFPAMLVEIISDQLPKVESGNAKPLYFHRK
In short: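 Cellular agonist assay in an A549 line with aldosterone as positive control. EC50 taken relative to % maximal efficacy. Means of duplicate experiments.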

[2] = target: T2, Glucocorticoid receptor (Homo sapiens) (UniProt P04150); assay: Transactivation of glucocorticoid receptor ligand binding domain (unknown origin) transfected in human HeLa cells assessed as activation of NP-1 by GAL4 luciferase reporter gene assay relative to dexamethasone; type: cell-based
T2 sequence (whole entry): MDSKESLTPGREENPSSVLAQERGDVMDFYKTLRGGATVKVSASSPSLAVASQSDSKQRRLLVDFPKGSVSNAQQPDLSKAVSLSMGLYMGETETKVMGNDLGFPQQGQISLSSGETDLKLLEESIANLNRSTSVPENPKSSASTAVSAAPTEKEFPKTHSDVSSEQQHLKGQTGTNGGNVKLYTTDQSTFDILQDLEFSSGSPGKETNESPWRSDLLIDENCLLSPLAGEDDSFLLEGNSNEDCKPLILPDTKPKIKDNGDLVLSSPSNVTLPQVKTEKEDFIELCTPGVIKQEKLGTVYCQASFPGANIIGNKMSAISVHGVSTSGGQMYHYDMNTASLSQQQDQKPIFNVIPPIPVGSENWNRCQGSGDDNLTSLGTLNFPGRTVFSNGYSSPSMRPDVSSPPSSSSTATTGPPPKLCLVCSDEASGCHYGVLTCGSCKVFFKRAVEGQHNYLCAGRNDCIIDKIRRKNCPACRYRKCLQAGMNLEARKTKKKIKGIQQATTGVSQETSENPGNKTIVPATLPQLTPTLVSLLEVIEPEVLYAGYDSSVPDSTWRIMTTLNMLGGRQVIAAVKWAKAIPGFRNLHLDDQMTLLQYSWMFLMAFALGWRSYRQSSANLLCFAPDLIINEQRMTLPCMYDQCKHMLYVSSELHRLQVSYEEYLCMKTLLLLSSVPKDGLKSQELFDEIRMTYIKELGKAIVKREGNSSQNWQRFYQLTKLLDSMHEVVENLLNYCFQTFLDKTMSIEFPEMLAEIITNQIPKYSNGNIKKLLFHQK
In short: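 HeLa line (NP-1) stably transfected with a GR ligand binding domain chimera in a GAL4 luciferase reporter system, run in agonist mode. Direct GR-LBD activation read as increased luciferase activity. Means of two or more experiments in triplicate.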

Glucocorticoid receptor [3] = target: T3, Glucocorticoid receptor (Homo sapiens, UniProt P04150); assay: Transactivation of glucocorticoid receptor ligand binding domain (unknown origin) transfected in human HeLa cells assessed as activation of NP-1 by GAL4 luciferase reporter gene assay; type: cell-based
T3 sequence (P04150 whole entry): T2 sequence (whole entry)

[4] = target: T2, Glucocorticoid receptor (Homo sapiens); assay: Agonist activity at glucocorticoid receptor in human A549 cells assessed as inhibition of IL-1beta-induced NF-kappaB dependent E-selectin activation by luciferase reporter gene assay relative to dexamethasone; type: cell-based
Glucocorticoid receptor [5] = target: T3, Glucocorticoid receptor; assay: Agonist activity at glucocorticoid receptor in human A549 cells assessed as inhibition of IL-1beta-induced NF-kappaB dependent E-selectin activation by luciferase reporter gene assay; type: cell-based

| Ratio Ki (Homo sapiens) | EC50 [1] [nM] | Efficacy [2] [%] | EC50 (Glucocorticoid receptor [3]) [nM] | Efficacy [4] [%] | EC50 (Glucocorticoid receptor [5]) [nM] | SMILES |
| --- | --- | --- | --- | --- | --- | --- |
| > 1000 | > 5000 | – | – | – | – | CC(C)(C(=O)Nc1nncs1)[C@H](c1ccccc1)c1ccc2c(cnn2-c2ccc(F)cc2)c1 |
| > 1000 | > 5000 | 106 | 5.8 | 86 | 4 | CC(C)(C(=O)Nc1nncs1)[C@@H](c1ccccc1)c1ccc2c(cnn2-c2ccc(F)cc2)c1 |
